In ChEMBL document CHEMBL2311523, “Identification of novel chromenone derivatives as interleukin-5 inhibitors” (Eur J Med Chem, 2013) one finds IC50 and inhibition data, which are given here for 25 molecules.

For orientation: pIC50 means the negative decadic logarithm of the IC50, by convention in mol/L. A lower pIC50 goes with a high IC50. A word on the inhibition: it is the relative decrease from the control value, in per cent. Lower therefore signals a weak effect.

Molecules are shown by their SMILES. pIC50: −log10 of the molar value.

Molecular target in one test: not listed separately
Kind of test: Inhibition of IL-5 in mouse pro-B Y16 cells after 48 hrs by WST1 assay. Background: Formazan colour is commonly taken as a measure of viable cells.
`O=c1c(-c2ccc(O)cc2)coc2cccc(OCC3CCCCC3)c12`: the pIC50 is 5.24.

The next test has as its target T1, Interleukin-5 (Mus musculus) (UniProt P04401).
T1 sequence (whole entry): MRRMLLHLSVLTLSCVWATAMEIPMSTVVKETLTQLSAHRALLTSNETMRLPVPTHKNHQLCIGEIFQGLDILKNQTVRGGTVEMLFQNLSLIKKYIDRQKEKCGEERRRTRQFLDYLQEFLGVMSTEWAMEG
Kind of test: Inhibition of IL-5 in mouse pro-B Y16 cells at 30 uM after 48 hrs by WST1 assay. The class given is cell-based. In outline: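 IL-5-dependent mouse pro-B Y16 cells were stimulated with 3 units/mL mIL-5 and incubated 48 h with or without compound. Cell metabolism was read by WST-1 tetrazolium reduction as an index of IL-5-driven proliferation.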
On to `O=C(/C=C/c1coc2cccc(OCC3CCCCC3)c2c1=O)c1ccc(C(F)(F)F)cc1`, for which the inhibition was determined as 42.7%. In turn, `CC(C)COc1cccc2occ(/C=C/C(=O)c3ccc(O)cc3)c(=O)c12` showed an inhibition of 87.5%. For `Cc1ccc(C(O)/C=C/c2coc3cccc(OCC4CCCCC4)c3c2=O)cc1` (racemic), the inhibition came to 93.2%. Take `O=c1c(/C=C/C(O)c2ccc([N+](=O)[O-])cc2)coc2cccc(OCC3CCCCC3)c12` (racemic): the inhibition turned out to be 93.8%. In the case of `O=C(/C=C/c1coc2cccc(OCC3CCCCC3)c2c1=O)c1ccc(F)cc1`, the inhibition amounted to 15.4%. Regarding `N#Cc1ccc(C(O)/C=C/c2coc3cccc(OCC4CCCCC4)c3c2=O)cc1` (racemic), the inhibition came to 94.4%. In turn, `COc1ccc(C(=O)/C=C/c2coc3cccc(OCC4CCCCC4)c3c2=O)cc1` had an inhibition of 9.3%. Molecule `O=c1c(/C=C/C(O)c2ccc(Cl)cc2)coc2cccc(OCC3CCCCC3)c12` (racemic) registered an inhibition of 93.5%. Molecule `N#Cc1ccc(C(=O)/C=C/c2coc3cccc(OCC4CCCCC4)c3c2=O)cc1` came in with an inhibition of 9.2%. In the case of `Cc1ccc(C(=O)/C=C/c2coc3cccc(OCC4CCCCC4)c3c2=O)cc1`, the inhibition amounted to 57.5%. The molecule `COc1cccc2occ(/C=C/C(=O)c3ccc(O)cc3)c(=O)c12` showed an inhibition of 32.3%. In the case of `CC(C)(C)c1ccc(C(=O)/C=C/c2coc3cccc(OCC4CCCCC4)c3c2=O)cc1`, the inhibition was 99.2%. Molecule `O=C(/C=C/c1coc2cccc(OCC3CCCCC3)c2c1=O)c1ccc(Cl)cc1` displayed an inhibition of 46.3%. For `COc1ccc(C(O)/C=C/c2coc3cccc(OCC4CCCCC4)c3c2=O)cc1` (racemic), the inhibition amounted to 93.6%. `O=c1c(/C=C/C(O)c2ccc(C(F)(F)F)cc2)coc2cccc(OCC3CCCCC3)c12` (racemic) displayed an inhibition of 92.7%. Consider `COc1cccc2occ(/C=C/C(O)c3ccc(O)cc3)c(=O)c12` (racemic), for which the inhibition was determined as 21.3%. For the molecule `CC(C)COc1cccc2occ(/C=C/C(O)c3ccc(O)cc3)c(=O)c12` (racemic), the inhibition came to 20.6%.

`O=c1c(/C=C/C(O)c2ccccc2)coc2cccc(OCC3CCCCC3)c12` (racemic) returned an inhibition of 93.9%.

Consider `O=C(/C=C/c1coc2cccc(OCC3CCCCC3)c2c1=O)c1ccc([N+](=O)[O-])cc1`, for which the inhibition was found to be 11.8%. On to `CC(C)(C)c1ccc(C(O)/C=C/c2coc3cccc(OCC4CCCCC4)c3c2=O)cc1` (racemic), for which the inhibition was 15.7%. On the same count and under the same terms, under `O=C(/C=C/c1coc2cccc(OCC3CCCCC3)c2c1=O)c1ccc(O)cc1` stands 99%. As to `O=c1c(/C=C/C(O)c2ccc(O)cc2)coc2cccc(OCC3CCCCC3)c12` (racemic), the inhibition was determined as 92.7%.

`O=C(/C=C/c1coc2cccc(OCC3CCCCC3)c2c1=O)c1ccccc1` registered an inhibition of 17.2%. Still for that read-out and setting: under `O=c1c(/C=C/C(O)c2ccc(F)cc2)coc2cccc(OCC3CCCCC3)c12` (racemic) stands 93.2%.
